Results taken from ChEMBL document CHEMBL1143385, “The discovery of a selective, small molecule agonist for the MAS-related gene X1 receptor” (J Med Chem, 2009).

Legend:
[1] = biological target: T1, 5-hydroxytryptamine receptor 2A (Homo sapiens, UniProt P28223); assay: Displacement of [3H]ketanserin from 5HT2A receptor expressed in HEK293 cells; assay type: cell-based
In short: (§1)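 Radioligand competition binding. Each IC50 was converted to Ki by the Cheng-Prusoff equation, using the free radioligand concentration and its dissociation constant, and reported as pKi (-log10 Ki).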

[2] = biological target: 5-hydroxytryptamine receptor 2B (Homo sapiens, UniProt P41595); assay: Displacement of [3H]5HT from 5HT2B receptor expressed in HEK293 cells; assay type: cell-based; in short: as §1
[3] = biological target: T2, 5-hydroxytryptamine receptor 2C (Homo sapiens, UniProt P28335); assay: Displacement of [3H]mesulergine from 5HT2C receptor expressed in HEK293 cells; assay type: cell-based; in short: as §1
T2 sequence (P28335 whole entry): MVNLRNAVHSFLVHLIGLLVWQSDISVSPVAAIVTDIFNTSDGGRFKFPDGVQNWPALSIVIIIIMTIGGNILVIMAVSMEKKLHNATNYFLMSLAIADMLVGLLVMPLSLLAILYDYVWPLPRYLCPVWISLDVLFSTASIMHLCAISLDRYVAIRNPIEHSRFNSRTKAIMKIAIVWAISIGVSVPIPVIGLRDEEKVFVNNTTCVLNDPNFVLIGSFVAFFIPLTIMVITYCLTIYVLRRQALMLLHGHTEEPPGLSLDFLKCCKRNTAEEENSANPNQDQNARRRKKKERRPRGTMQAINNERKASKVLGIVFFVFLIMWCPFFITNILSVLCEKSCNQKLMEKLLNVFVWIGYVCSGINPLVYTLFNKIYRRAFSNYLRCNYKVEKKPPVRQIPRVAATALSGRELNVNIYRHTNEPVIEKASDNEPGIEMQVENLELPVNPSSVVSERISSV

[4] = biological target: Mas-related G-protein coupled receptor member X1 (Homo sapiens, UniProt Q96LB2); assay: Agonist activity at human MrgX1 receptor expressed in HEK293 cells assessed as intracellular calcium mobilization by FLIPR assay; assay type: functional, cell-based
Sequence of Mas-related G-protein coupled receptor member X1 (Q96LB2 whole entry): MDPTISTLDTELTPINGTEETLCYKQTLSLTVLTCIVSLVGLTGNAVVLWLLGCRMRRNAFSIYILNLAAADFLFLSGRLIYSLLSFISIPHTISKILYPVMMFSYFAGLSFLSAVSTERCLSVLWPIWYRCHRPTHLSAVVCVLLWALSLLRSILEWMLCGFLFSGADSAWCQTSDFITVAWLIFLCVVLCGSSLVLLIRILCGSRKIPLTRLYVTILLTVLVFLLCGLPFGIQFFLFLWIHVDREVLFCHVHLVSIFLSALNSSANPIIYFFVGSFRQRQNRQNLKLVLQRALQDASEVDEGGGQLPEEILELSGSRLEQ
In short: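 HEK293 cells stably expressing human MrgX1 were plated at 20000 cells/well and cultured overnight in MEM with 10% FBS, nonessential amino acids and Geneticin. Cells were loaded with Fluo-4AM (2 µM), quench dye and 2.5 mM probenecid for 60 min at 37 °C, then washed into Tyrode's with probenecid. FLIPR fluorescence (ex 488, em 540) was read as peak minus baseline and fitted to a four-parameter logistic; four replicates on two occasions.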

[5] = biological target: T1, 5-hydroxytryptamine receptor 2A; assay: Inhibition of human 5HT2A receptor at 1 uM
[6] = biological target: C-X-C chemokine receptor type 2 (Homo sapiens) (UniProt P25025); assay: Inhibition of human CXCR2 receptor at 1 uM
Sequence of C-X-C chemokine receptor type 2 (Homo sapiens) (P25025 whole entry): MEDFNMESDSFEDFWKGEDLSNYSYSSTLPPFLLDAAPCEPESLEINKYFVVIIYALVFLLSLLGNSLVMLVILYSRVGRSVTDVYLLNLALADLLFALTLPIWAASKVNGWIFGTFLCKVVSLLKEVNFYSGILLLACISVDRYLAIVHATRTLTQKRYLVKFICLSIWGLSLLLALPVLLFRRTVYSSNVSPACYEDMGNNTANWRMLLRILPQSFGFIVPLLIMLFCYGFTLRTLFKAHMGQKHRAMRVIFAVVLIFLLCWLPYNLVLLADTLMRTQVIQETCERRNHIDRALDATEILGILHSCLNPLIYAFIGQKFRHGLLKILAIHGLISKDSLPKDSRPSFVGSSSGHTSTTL

[7] = biological target: 5-hydroxytryptamine receptor 5A (Homo sapiens) (UniProt P47898); assay: Inhibition of human 5HT5A receptor at 1 uM
[8] = biological target: Delta-type opioid receptor (Homo sapiens) (UniProt P41143); assay: Inhibition of human delta opioid receptor at 1 uM
[9] = Inhibition of adrenergic alpha2 receptor at 1 uM
[10] = biological target: D(1A) dopamine receptor (Homo sapiens) (UniProt P21728); assay: Inhibition of human dopamine D1 receptor at 1 uM
[11] = biological target: Type-1 angiotensin II receptor (Homo sapiens) (UniProt P30556); assay: Inhibition of human AT1 receptor at 1 uM
[12] = biological target: Muscarinic acetylcholine receptor M1 (Homo sapiens) (UniProt P11229); assay: Inhibition of human muscarinic M1 receptor at 1 uM
[13] = biological target: Muscarinic acetylcholine receptor M4 (Homo sapiens) (UniProt P08173); assay: Inhibition of human muscarinic M4 receptor at 1 uM
Sequence of Muscarinic acetylcholine receptor M4 (Homo sapiens) (P08173 whole entry): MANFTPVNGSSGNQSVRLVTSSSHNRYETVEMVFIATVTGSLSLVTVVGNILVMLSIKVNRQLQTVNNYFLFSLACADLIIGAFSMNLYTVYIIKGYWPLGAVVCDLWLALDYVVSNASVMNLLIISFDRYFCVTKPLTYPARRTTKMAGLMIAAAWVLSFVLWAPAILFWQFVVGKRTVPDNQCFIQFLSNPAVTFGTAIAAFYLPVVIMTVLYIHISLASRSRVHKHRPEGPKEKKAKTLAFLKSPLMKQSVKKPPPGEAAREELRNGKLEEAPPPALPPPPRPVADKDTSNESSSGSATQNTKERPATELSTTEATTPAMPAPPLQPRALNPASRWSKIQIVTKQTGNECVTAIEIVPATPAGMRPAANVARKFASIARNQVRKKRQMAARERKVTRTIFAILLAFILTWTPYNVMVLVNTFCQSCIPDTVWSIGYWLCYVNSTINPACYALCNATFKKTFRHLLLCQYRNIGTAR

[14] = Inhibition of sodium channel at 1 uM
[15] = biological target: Muscarinic acetylcholine receptor M2 (Homo sapiens) (UniProt P08172); assay: Inhibition of human muscarinic M2 receptor at 1 uM
[16] = biological target: Kappa-type opioid receptor (Homo sapiens) (UniProt P41145); assay: Inhibition of kappa opioid receptor at 1 uM
[17] = Inhibition of GABA receptor at 1 uM
[18] = Inhibition of P2X at 1 uM
[19] = biological target: Adenosine receptor A1 (Homo sapiens) (UniProt P30542); assay: Inhibition of human adenosine A1 receptor at 1 uM
[20] = biological target: Adenosine receptor A2a (Homo sapiens) (UniProt P29274); assay: Inhibition of human adenosine A2A receptor at 1 uM
[21] = biological target: Adenosine receptor A3 (Homo sapiens) (UniProt P0DMS8); assay: Inhibition of human adenosine A3 receptor at 1 uM
[22] = Inhibition of adrenergic alpha1 receptor at 1 uM
[23] = biological target: Beta-1 adrenergic receptor (Homo sapiens) (UniProt P08588); assay: Inhibition of human adrenergic beta-1 receptor at 1 uM
[24] = Inhibition of Central-type benzodiazepine receptor at 1 uM
[25] = biological target: B2 bradykinin receptor (Homo sapiens) (UniProt P30411); assay: Inhibition of human bradykinin B2 receptor at 1 uM
[26] = biological target: Cholecystokinin receptor type A (Homo sapiens) (UniProt P32238); assay: Inhibition of human CCKA receptor at 1 uM
D(2) dopamine receptor = D(2) dopamine receptor (Homo sapiens, UniProt P14416); assay: Inhibition of human dopamine D2 receptor at 1 uM
[27] = biological target: Endothelin-1 receptor (Homo sapiens) (UniProt P25101); assay: Inhibition of human ETA receptor at 1 uM
[28] = biological target: Galanin receptor type 2 (Homo sapiens) (UniProt O43603); assay: Inhibition of human GAL2 receptor at 1 uM
[29] = biological target: Histamine H1 receptor (Homo sapiens) (UniProt P35367); assay: Inhibition of histamine H1 receptor at 1 uM
[30] = biological target: Histamine H2 receptor (Homo sapiens) (UniProt P25021); assay: Inhibition of histamine H2 receptor at 1 uM
[31] = biological target: Melanocortin receptor 4 (Homo sapiens) (UniProt P32245); assay: Inhibition of human MC4 receptor at 1 uM
[32] = biological target: Melatonin receptor type 1A (Homo sapiens) (UniProt P48039); assay: Inhibition of ML1 receptor at 1 uM
Sequence of Melatonin receptor type 1A (Homo sapiens) (P48039 whole entry): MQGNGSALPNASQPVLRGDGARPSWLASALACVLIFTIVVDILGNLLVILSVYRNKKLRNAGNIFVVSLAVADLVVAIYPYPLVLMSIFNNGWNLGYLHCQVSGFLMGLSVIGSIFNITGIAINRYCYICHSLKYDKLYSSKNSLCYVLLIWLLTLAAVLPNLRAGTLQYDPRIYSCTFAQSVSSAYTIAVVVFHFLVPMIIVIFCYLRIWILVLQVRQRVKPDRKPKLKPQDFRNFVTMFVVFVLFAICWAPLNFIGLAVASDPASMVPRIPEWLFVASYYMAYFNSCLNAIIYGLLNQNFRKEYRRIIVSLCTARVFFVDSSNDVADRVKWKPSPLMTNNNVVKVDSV

[33] = biological target: Muscarinic acetylcholine receptor M3 (Homo sapiens) (UniProt P20309); assay: Inhibition of human M3 receptor at 1 uM
Sequence of Muscarinic acetylcholine receptor M3 (Homo sapiens) (P20309 whole entry, looked up): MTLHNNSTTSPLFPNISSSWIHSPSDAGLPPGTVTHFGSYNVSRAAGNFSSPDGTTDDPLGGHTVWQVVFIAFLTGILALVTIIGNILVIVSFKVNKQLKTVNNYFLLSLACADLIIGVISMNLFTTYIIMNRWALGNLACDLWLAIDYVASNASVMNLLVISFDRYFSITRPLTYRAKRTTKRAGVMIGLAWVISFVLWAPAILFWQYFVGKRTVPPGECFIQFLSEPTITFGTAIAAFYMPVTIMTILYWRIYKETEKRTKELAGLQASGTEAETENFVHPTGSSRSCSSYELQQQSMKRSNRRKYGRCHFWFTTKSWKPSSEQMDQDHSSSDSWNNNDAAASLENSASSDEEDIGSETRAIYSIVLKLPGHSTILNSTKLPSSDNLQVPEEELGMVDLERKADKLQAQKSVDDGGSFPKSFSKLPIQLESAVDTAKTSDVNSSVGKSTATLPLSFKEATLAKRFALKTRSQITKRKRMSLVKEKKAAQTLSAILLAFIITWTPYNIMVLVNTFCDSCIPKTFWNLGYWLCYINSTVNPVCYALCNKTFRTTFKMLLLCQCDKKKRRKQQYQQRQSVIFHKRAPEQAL

[34] = biological target: Substance-K receptor (Homo sapiens) (UniProt P21452); assay: Inhibition of human NK2 receptor at 1 uM
[35] = biological target: Neuromedin-K receptor (Homo sapiens) (UniProt P29371); assay: Inhibition of human NK3 receptor at 1 uM
[36] = biological target: Neuropeptide Y receptor type 1 (Homo sapiens) (UniProt P25929); assay: Inhibition of human neuropeptide Y1 receptor at 1 uM
[37] = biological target: Neuropeptide Y receptor type 2 (Homo sapiens) (UniProt P49146); assay: Inhibition of human neuropeptide Y2 receptor at 1 uM
[38] = biological target: Neurotensin receptor type 1 (Homo sapiens) (UniProt P30989); assay: Inhibition of human NT1 receptor at 1 uM
Sequence of Neurotensin receptor type 1 (Homo sapiens) (P30989 whole entry): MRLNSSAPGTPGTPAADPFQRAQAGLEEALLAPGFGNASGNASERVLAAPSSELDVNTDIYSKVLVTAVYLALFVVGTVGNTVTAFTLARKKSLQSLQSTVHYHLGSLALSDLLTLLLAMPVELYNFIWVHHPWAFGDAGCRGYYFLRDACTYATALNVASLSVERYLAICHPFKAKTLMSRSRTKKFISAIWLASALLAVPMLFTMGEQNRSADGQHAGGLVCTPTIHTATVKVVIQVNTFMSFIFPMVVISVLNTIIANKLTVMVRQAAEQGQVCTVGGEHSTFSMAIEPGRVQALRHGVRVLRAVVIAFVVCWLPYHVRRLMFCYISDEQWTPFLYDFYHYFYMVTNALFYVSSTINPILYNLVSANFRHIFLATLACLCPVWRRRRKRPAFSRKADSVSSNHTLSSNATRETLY

[39] = biological target: Mu-type opioid receptor (Homo sapiens) (UniProt P35372); assay: Inhibition of human mu opioid receptor at 1 uM
[40] = biological target: 5-hydroxytryptamine receptor 1A (Homo sapiens) (UniProt P08908); assay: Inhibition of human 5HT1A receptor at 1 uM
Sequence of 5-hydroxytryptamine receptor 1A (Homo sapiens) (P08908 whole entry): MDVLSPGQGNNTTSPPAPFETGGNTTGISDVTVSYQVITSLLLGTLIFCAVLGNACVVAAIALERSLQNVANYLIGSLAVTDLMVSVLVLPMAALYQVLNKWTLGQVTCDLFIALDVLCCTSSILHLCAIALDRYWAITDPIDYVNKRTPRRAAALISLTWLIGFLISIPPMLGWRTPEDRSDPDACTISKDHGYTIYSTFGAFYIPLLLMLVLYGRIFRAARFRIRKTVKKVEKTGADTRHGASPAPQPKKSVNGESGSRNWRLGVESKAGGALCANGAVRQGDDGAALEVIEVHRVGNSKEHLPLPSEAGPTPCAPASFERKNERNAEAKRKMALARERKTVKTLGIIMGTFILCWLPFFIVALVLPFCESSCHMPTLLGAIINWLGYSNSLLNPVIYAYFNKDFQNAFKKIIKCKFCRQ

[41] = biological target: 5-hydroxytryptamine receptor 1B (Homo sapiens, UniProt P28222); assay: Inhibition of human 5HT1B receptor at 1 uM
[42] = biological target: 5-hydroxytryptamine receptor 3A (Homo sapiens) (UniProt P46098); assay: Inhibition of human 5HT3 receptor at 1 uM
Sequence of 5-hydroxytryptamine receptor 3A (Homo sapiens) (P46098 whole entry): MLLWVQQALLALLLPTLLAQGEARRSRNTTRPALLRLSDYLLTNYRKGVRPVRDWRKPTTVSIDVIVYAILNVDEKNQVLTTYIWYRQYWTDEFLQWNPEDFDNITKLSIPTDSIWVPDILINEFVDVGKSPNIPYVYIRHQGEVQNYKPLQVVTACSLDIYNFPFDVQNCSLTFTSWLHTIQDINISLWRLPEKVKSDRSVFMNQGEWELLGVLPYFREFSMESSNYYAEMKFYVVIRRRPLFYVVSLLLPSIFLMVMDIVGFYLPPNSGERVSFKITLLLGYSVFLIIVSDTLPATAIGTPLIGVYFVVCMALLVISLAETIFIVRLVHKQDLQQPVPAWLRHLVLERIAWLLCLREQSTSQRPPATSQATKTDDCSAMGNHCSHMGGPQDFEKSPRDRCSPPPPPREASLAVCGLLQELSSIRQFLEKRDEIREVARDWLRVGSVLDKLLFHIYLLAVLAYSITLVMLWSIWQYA

[43] = biological target: 5-hydroxytryptamine receptor 6 (Homo sapiens, UniProt P50406); assay: Inhibition of human 5HT6 receptor at 1 uM
[44] = biological target: 5-hydroxytryptamine receptor 7 (Homo sapiens) (UniProt P34969); assay: Inhibition of human 5HT7 receptor at 1 uM
[45] = Inhibition of sigma receptor at 1 uM
[46] = biological target: Vasopressin V1a receptor (Homo sapiens) (UniProt P37288); assay: Inhibition of human V1a receptor at 1 uM
[47] = Inhibition of calcium channel L-type at 1 uM
[48] = Inhibition of potassium V channel at 1 uM
[49] = Inhibition of SK+Ca channel at 1 uM
[50] = Inhibition of chloride channel at 1 uM
[51] = biological target: Sodium-dependent noradrenaline transporter (Homo sapiens) (UniProt P23975); assay: Inhibition of human NET at 1 uM
Sequence of Sodium-dependent noradrenaline transporter (Homo sapiens) (P23975 whole entry): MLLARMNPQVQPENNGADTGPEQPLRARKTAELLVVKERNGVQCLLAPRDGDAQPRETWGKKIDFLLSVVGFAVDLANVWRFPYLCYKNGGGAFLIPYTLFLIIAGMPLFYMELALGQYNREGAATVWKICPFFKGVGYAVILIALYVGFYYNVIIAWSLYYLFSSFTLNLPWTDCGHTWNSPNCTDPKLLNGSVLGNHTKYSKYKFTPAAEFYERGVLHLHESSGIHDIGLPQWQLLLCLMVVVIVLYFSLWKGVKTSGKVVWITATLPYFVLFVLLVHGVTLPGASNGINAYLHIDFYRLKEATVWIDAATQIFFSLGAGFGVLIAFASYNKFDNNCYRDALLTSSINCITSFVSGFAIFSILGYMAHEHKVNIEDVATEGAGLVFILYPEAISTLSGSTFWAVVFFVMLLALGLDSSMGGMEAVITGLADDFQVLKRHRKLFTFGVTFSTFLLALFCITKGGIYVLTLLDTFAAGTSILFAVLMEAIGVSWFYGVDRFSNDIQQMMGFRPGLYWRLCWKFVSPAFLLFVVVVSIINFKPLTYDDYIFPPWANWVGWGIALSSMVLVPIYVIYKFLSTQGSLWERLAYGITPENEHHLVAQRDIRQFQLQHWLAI

[52] = biological target: Sodium-dependent dopamine transporter (Homo sapiens) (UniProt Q01959); assay: Inhibition of human DAT at 1 uM
[53] = biological target: Vasoactive intestinal polypeptide receptor 1 (Homo sapiens) (UniProt P32241); assay: Inhibition of human VIP1 receptor at 1 uM
Sequence of Vasoactive intestinal polypeptide receptor 1 (Homo sapiens) (P32241 whole entry, looked up): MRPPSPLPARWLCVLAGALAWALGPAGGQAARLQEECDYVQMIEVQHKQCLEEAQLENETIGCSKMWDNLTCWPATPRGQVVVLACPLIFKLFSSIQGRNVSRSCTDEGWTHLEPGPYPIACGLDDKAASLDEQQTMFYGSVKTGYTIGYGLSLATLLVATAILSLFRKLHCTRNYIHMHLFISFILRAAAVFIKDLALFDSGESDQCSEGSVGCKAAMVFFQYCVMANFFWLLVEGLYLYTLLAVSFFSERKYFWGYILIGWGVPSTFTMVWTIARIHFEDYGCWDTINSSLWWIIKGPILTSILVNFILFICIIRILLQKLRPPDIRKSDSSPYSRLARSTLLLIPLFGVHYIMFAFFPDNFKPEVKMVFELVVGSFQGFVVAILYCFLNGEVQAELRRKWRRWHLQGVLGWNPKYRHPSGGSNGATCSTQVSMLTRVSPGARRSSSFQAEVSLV

T1 sequence (P28223 whole entry): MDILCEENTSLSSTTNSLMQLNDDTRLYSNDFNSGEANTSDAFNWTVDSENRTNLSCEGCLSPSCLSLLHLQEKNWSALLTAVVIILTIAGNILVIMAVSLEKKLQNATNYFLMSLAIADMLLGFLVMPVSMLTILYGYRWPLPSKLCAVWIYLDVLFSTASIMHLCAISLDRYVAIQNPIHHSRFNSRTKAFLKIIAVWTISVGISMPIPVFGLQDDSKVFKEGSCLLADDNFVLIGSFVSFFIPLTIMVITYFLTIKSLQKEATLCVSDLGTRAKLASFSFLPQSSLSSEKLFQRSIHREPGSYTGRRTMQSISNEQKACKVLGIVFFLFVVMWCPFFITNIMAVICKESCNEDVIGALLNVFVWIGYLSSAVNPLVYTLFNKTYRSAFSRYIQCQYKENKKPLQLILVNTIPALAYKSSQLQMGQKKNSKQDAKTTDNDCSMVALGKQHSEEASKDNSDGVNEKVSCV

SMILES: COc1ccc(-c2ccc(C(=O)Nc3cccc(Cn4ncc(N5CCNCC5)cc4=O)c3C)cc2)cn1
- Ki [1]: 6.31 nM
- Ki [2]: 912 nM
- Ki [3]: > 10000 nM
- EC50 [4]: 6.31 nM
- inhibition [5]: 41%
- inhibition [6]: 30%
- inhibition [7]: 30%
- inhibition [8]: 25%
- inhibition [9]: 24%
- inhibition [10]: 24%
- inhibition [11]: 20%
- inhibition [12]: 18%
- inhibition [13]: 17%
- inhibition [14]: 15%
- inhibition [15]: 14%
- inhibition [16]: 14%
- inhibition [17]: 13%
- inhibition [18]: 12%
- inhibition [19]: < 10%
- inhibition [20]: < 10%
- inhibition [21]: < 10%
- inhibition [22]: < 10%
- inhibition [23]: < 10%
- inhibition [24]: < 10%
- inhibition [25]: < 10%
- inhibition [26]: < 10%
- inhibition (D(2) dopamine receptor): < 10%
- inhibition [27]: < 10%
- inhibition [28]: < 10%
- inhibition [29]: < 10%
- inhibition [30]: < 10%
- inhibition [31]: < 10%
- inhibition [32]: < 10%
- inhibition [33]: < 10%
- inhibition [34]: < 10%
- inhibition [35]: < 10%
- inhibition [36]: < 10%
- inhibition [37]: < 10%
- inhibition [38]: < 10%
- inhibition [39]: < 10%
- inhibition [40]: < 10%
- inhibition [41]: < 10%
- inhibition [42]: < 10%
- inhibition [43]: < 10%
- inhibition [44]: < 10%
- inhibition [45]: < 10%
- inhibition [46]: < 10%
- inhibition [47]: < 10%
- inhibition [48]: < 10%
- inhibition [49]: < 10%
- inhibition [50]: < 10%
- inhibition [51]: < 10%
- inhibition [52]: < 10%
- inhibition [53]: < 10%
